Screens deposited in PubChem BioAssay by The Scripps Research Institute Molecular Screening Center.
GPR7 antagonist: blocks human GPR7 receptor signaling. P48145. GPR7-expressing cells, fluorescence antagonist assay. inhibition, % at 4.4 µM. actives 1.1% (n = 290,000). AID 1861; in the data active means inhibition above about 16%, passing the limit was not always enough;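 further: cells stimulated with the agonist NPW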
CHO parental Ca: signal in parental CHO cells, OX1R antagonist counter-screen; parental CHO-K1, ATP-induced calcium, Fluo-8 fluorescence; actives 0.63% (n = 330,000); inhibition, % at 5.6 µM;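 active means inhibition above that plate's mean sample inhibition plus 3 SD, cut at about 26% in these data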
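Assay system: parental CHO cells; Read-out basis: percent inhibition of ATP-evoked calcium rise, normalized to controls; Benchmarks: ATP and no-ATP DMSO wells; Compound dosing: single nominal dose of 5.6 µM per compound; Signal: Fluo-8 calcium dye fluorescence; Also added: ATP as calcium-mobilizing challenge; Repeats: singlicate.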
GalR3 antag: human GalR3 antagonism; inhibition, % at 3 µM; actives 0.44% (n = 360,000); HEK293 GalR3-CNG cAMP membrane potential fluorescence; galR3 body fused to GalR1 C-terminus; AID 651719; O60755;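 active means inhibition above the screen-wide average plus 3 SD, cut at about 13% in these data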;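 further: forskolin and galanin both at EC90 stimulate the cells; cAMP rise reported by CNG channel membrane potential dye signal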
OX1R antag-1: blocks the human orexin 1 receptor; inhibition, % at 5 µM; O43613; AID 434989; CHO/OX1R cells, Fluo-8 calcium fluorescence, orexin A; actives 0.43% (n = 330,000);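 active means inhibition above its plate's threshold, mean inhibition of all tested compounds on the plate plus 3 SD, cut at about 37% in these data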
Target sequence (O43613 whole entry, looked up): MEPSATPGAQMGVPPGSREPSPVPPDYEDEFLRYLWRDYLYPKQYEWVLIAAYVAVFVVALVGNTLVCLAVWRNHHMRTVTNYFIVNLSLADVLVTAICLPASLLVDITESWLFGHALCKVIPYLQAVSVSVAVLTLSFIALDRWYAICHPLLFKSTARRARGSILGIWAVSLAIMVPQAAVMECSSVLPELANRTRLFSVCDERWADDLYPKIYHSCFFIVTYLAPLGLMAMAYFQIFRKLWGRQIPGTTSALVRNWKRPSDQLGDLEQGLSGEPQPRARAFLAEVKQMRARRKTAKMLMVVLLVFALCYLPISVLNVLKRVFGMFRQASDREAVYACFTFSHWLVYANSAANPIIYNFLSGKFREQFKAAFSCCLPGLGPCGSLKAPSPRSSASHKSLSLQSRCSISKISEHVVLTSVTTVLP
OX1R antag-2: blocks the human orexin 1 receptor; OX1R-expressing cells, FRET antagonist read-out; inhibition, % at 6.6 µM; actives 1.8% (n = 330,000); in the data active means inhibition mostly above about 38%, no sharp cut-off; inactive means mostly below about 40%
Of the large screens only hits and unclear results are named; the others gave an inactive call. Compounds with a hit are over-represented: about 3.1% of the library has one in this group of screens.

Cc1sc(NC(=O)CSc2nnc(N)s2)c(C#N)c1C	none
O=C(CC1C(=O)NCCN1Cc1ccccc1)NCCCOc1cccnc1 (stereo not given)	none
Cc1noc(C)c1CSCC(=O)N1CCN(c2ccc(F)cc2)CC1	none
COc1ccc(C(=O)COC(=O)c2cc(=O)[nH]c3ccccc23)c(OC)c1	none (no result: GPR7 antagonist)
COc1ccc(CNCc2cc3c(cc2[N+](=O)[O-])OCO3)cc1	OX1R antag-2 44
O=C(N/N=C/c1cc2c(c([N+](=O)[O-])c1)OCO2)c1ccncc1	OX1R antag-2 54
Cc1ccc(S(=O)(=O)N(C)c2ccc(C(=O)NCC(c3cccs3)N3CCOCC3)cc2)cc1 (stereo not given)	none
Cc1ccc(S(=O)(=O)N2CCN(c3nc(C)nc4sc(C)c(C)c34)CC2)cc1	GPR7 antagonist 13.8 (no result: CHO parental Ca, GalR3 antag, OX1R antag-1, OX1R antag-2)
O=C(C1CCCO1)N1CCN(Cc2c(O)ccc3ccccc23)CC1 (stereo not given)	CHO parental Ca 28.9
Cc1ccc(C(O)c2ncc(-c3cccc(F)c3)[nH]2)cc1 (stereo not given)	none (no result: GPR7 antagonist, CHO parental Ca, OX1R antag-1, OX1R antag-2)
Cc1[nH]c2ccccc2c1C(=O)CN1C(=O)NC(C)(c2ccc(Cl)cc2Cl)C1=O (stereo not given)	GPR7 antagonist 62
Cc1cc(C)n(C(=O)c2cccc(S(=O)(=O)N3CCCC3)c2)n1	GPR7 antagonist 20.8
Cc1ccc(NC(=O)Nc2ccc3c(c2)N(C)C(=O)CS3)cc1C	none
Cc1ccc(S(=O)(=O)N(C)C)cc1NC(=O)COC(=O)/C=C/c1ccc(F)cc1	none (no result: GPR7 antagonist)
COc1ccc(-c2n(Cc3ccccc3)c3ccccc3[n+]2Cc2ccccc2)cc1	GPR7 antagonist 56
CCOC(=O)c1nn(-c2ccc(C)cc2)c(=O)c2c(N)scc12	OX1R antag-2 77
CC1(C)CC[C@]2(C(=O)O)CC[C@]3(C)C(=CC[C@@H]4[C@@]5(C)CC[C@H](O[C@@H]6O[C@H](C(=O)O)[C@@H](O)[C@H](O[C@@H]7OC[C@H](O)[C@H](O)[C@H]7O)[C@H]6O)C(C)(C)[C@@H]5CC[C@]43C)[C@@H]2C1	CHO parental Ca 100, OX1R antag-1 111 (no result: GPR7 antagonist)
Cn1c(=O)c2c(nc(SCC(=O)O)n2Cc2cc3c(cc2Cl)OCO3)n(C)c1=O	none
COc1ccc(Nc2ccncc2[N+](=O)[O-])cc1	OX1R antag-2 41
O=C(CS(=O)(=O)c1ccccc1)c1ccc2c(c1)OCCO2	GPR7 antagonist 18
COc1ccc2nc(/N=C\N(C)C)sc2c1	none
COc1ccc(S(=O)(=O)N2CCC(C(=O)NCC(=O)Nc3c(C)cccc3C)CC2)cc1OC	none (no result: GPR7 antagonist, CHO parental Ca, OX1R antag-1, OX1R antag-2)
COc1ccc(Oc2c(Cl)cnn(-c3ccc(Cl)c(Cl)c3)c2=O)cc1	CHO parental Ca 51.8
COc1ccc(N2C(=O)c3cccc4cc(Br)cc(c34)C2=O)cc1	none
CCOC(=O)c1cccc(NC(=O)CCS(=O)(=O)c2ccc(Br)s2)c1	OX1R antag-2 45.7
C[C@H]1O[C@@H](O[C@H]2[C@@H](O)C[C@H](O[C@H]3[C@@H](O)C[C@H](O[C@H]4CC[C@@]5(C)[C@H](CC[C@@H]6[C@@H]5C[C@@H](O)[C@]5(C)[C@@H](C7=CC(=O)OC7)CC[C@]65O)C4)O[C@@H]3C)O[C@@H]2C)C[C@H](O)[C@@H]1O	GalR3 antag 23
Cc1cc(C)c(O)c(-c2cc(C(=O)Nc3ccc(S(=O)(=O)N4CCOCC4)cc3)[nH]n2)c1	CHO parental Ca 34
COc1cccc(CNc2ccc(S(=O)(=O)Nc3nccs3)cc2)c1O	GPR7 antagonist 17.2
COc1ccc2cc(/C=C3\SC(=S)NC3=O)c(N3CCOCC3)nc2c1	OX1R antag-2 74
Cc1nnc(SCc2nc3sc4c(c3c(=O)[nH]2)CCCC4)[nH]c1=O	none
Cc1cc(-c2ccc(C(C)C)c(S(=O)(=O)Nc3cc(C)on3)c2)on1	none
CCCN1CCN(CC(=O)NCC(=O)Nc2cccc(C)c2C)CC1	none (no result: GPR7 antagonist, CHO parental Ca, OX1R antag-1, OX1R antag-2)
Cn1c(N)c(-c2ccccc2)c2ccc([N+](=O)[O-])cc2c1=O	CHO parental Ca 42.6, OX1R antag-1 53.1
Cc1nc2c(ccc3nc(NC(=O)c4ccc5c(c4)OCCO5)sc32)s1	OX1R antag-2 64.4
Cc1ccn2c(-c3csc(NCc4ccccc4)n3)c(C)nc2c1	OX1R antag-1 43.4
COC(=O)c1sccc1NC(=O)Cn1nnc(-c2ccccc2C)n1	none
CC(=O)NC1=C(N(C)C2CCS(=O)(=O)C2)C(=O)c2ccccc2C1=O (stereo not given)	OX1R antag-2 70.4
CCn1c(SCc2nc(CC(=O)Nc3ccccc3OC)no2)nnc1-c1cccs1	OX1R antag-2 70
CCCN(CCC)CC(O)Cn1cc(/C=C/C(=O)c2ccccc2)c2ccccc21 (stereo not given)	none (no result: CHO parental Ca, OX1R antag-1, OX1R antag-2)
Cc1cc(N/N=C/c2ccc([N+](=O)[O-])o2)nc2ccccc12	OX1R antag-2 42
O=C(CSc1nc2ccc(Cl)cc2[nH]1)NCc1ccco1	none
Cc1ccc2[nH]c3c(N4CCN(Cc5ccccc5)CC4)ncnc3c2c1	OX1R antag-2 79.6
O=C(CCc1nc2ccccc2c(=O)[nH]1)Nc1nnc(SCc2ccc(F)cc2)s1	none (no result: GPR7 antagonist)
Cc1ccccc1C(=O)Oc1cccc(Nc2ncnc3ccccc23)c1	CHO parental Ca 61, OX1R antag-1 55, OX1R antag-2 81
COC(=O)C1=C(O)/C(=C/c2cccc(OC)c2O)N=C1C	OX1R antag-2 63
